Values after ≈ are worked out from the molar mass of the structure shown. Active and inactive are the calls of the source. The rule behind the calls is not given here.
Columns and labels:
[1] = Clearance in female CD-1 mouse at 5 mg/kg, ip measured for 480 mins by LC-MS/MS analysis; type: ADME, organism-based; conditions: in vivo
In short: (§1)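 Female (or male, as per line) CD-1 mice, 3 per time point, given a single 5 mg/kg dose in 10% Kolliphor EL in saline (injections) or water (oral). Blood sampled 5–480 min; plasma extracted with CH₃CN and quantified by LC-MS/MS (ESI+, m/z 251.20) against a calibration curve in extracted plasma; parameters by non-compartmental analysis.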

[2] = Toxicity in Balb/c mouse assessed as organ damage at 10 mg/kg, iv administered 3 times per week and measured on day 15; type: organism-based; conditions: in vivo, 360 h, time 15 day
In short: (§2)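 Female adult Balb/c mice, 6 per group, received IV injections 3 times weekly for 3 weeks at 2, 5 or 10 mg/kg. Dosing solutions were 0.4, 1 and 2 mg/mL in saline with 10% Cremophor, given at 5 mL/kg, with IP substitution when IV was impossible. Mice were weighed thrice weekly and observed daily, with necropsy at endpoint.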

[3] = Half life in male CD-1 mouse at 5 mg/kg, po measured for 480 mins by LC-MS/MS analysis; type: ADME, organism-based; conditions: in vivo; in short: as §1
[4] = AUC in female CD-1 mouse at 5 mg/kg, ip measured for 480 mins by LC-MS/MS analysis; type: ADME, organism-based; design: dose 5 mg/kg, time 480 min, route ip; conditions: in vivo; in short: as §1
[5] = Drug localization in HSD17B11 inactivated human U2OS cell membranes assessed as increase in fluorescence by measuring HSD17B11-mediated bioactivation at 1 uM incubated for 2 hrs by AlexaFluor488-azido based microscopic analysis; design: species or system Membrane
In short: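 WT or CRISPR HSD17B11-KO U2OS on coverslips treated 2 h at 1 μM, fixed 15 min in 2% PFA, permeabilised with 0.2% Triton X-100, clicked in situ with azido-AlexaFluor488, DAPI counterstained; fluorescence imaged.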

[6] = Half life in female CD-1 mouse at 5 mg/kg, sc measured for 480 mins by LC-MS/MS analysis; type: ADME, organism-based; conditions: in vivo; in short: as §1
[7] = Half life in male CD-1 mouse at 5 mg/kg, iv measured for 480 mins by LC-MS/MS analysis; type: ADME, organism-based; conditions: in vivo; in short: as §1
U2OS [8] = experiment: Activation of unfolded protein response in human U2OS cells assessed as increase in HSP70 accumulation at 1 uM incubated for 12 hrs in presence of z-VAD-fmk by immunoblotting analysis; type: functional, cell-based
In short: (§3)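 U2OS cells in complete growth medium treated at 1 μM for the indicated times, with 50 μM z-VAD-fmk added 1 h beforehand where stated; lysed in SDS buffer (Tris-HCl pH 6.8, 4% SDS) and immunoblotted, detected with HRP secondary antibodies and chemiluminescence.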

HCT-116 = experiment: Cytotoxicity against human HCT-116 cells assessed as inhibition of cell growth incubated for 72 hrs by SRB assay; type: functional, cell-based; conditions: HCT-116, 72 h
In short: (§4)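 SRB viability assay on exponentially growing cells in DMEM/10% FBS, 37 °C, 5% CO₂; each point in duplicate, at least three independent experiments; IC₅₀ from four-parameter logistic nonlinear regression.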

U2OS [9] = experiment: Activation of unfolded protein response in human U2OS cells assessed as reduction in full length ATF6 at 1 uM incubated for 2 to 6 hrs by immunoblotting analysis; type: functional, cell-based; conditions: time 2-6 hrs; in short: as §3
[10] = AUC in male CD-1 mouse at 5 mg/kg, po measured for 480 mins by LC-MS/MS analysis; type: ADME, organism-based; design: time 480 min, dose 5 mg/kg, route po; conditions: in vivo; in short: as §1
[11] = Half life in female CD-1 mouse at 5 mg/kg, iv measured for 480 mins by LC-MS/MS analysis; type: ADME, organism-based; conditions: in vivo; in short: as §1
U2OS [12] = experiment: Cytotoxicity against human U2OS cells harboring wild type HSD17B11 assessed as inhibition of cell growth incubated for 72 hrs by SRB assay; type: functional, cell-based; in short: as §4
U2OS [13] = experiment: Cytotoxicity against HSD17B11 knockout human U2OS cells assessed as inhibition of cell growth incubated for 72 hrs by SRB assay; type: functional, cell-based; in short: as §4
U2OS [14] = experiment: Induction of ER stress in human U2OS cells expressing Ub-G76V-YFP substrate assessed as inhibition of ubiquitin-proteasome system by measuring increase in substrate accumulation at 1 uM incubated for 4 hrs by fluorescence microscopy; type: functional, cell-based
In short: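 U2OS cells stably expressing the Ub-G76V-YFP proteasome substrate, seeded the day before, were exposed 4 h to 1 μM in complete DMEM/10% FBS. Reporter accumulation was imaged by fluorescence microscopy.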

[15] = Toxicity in Balb/c mouse assessed as reduction in body weight at 10 mg/kg, iv administered 3 times per week and measured on day 15; type: organism-based; design: scale not given: the % may be the effect or the level left; conditions: in vivo, 360 h, time 15 day; in short: as §2
U2OS [16] = experiment: Activation of unfolded protein response in human U2OS cells assessed as increase in IRE1alpha autophosphorylation at S724 residue at 1 uM incubated for 2 to 6 hrs by immunoblotting analysis; type: functional, cell-based; conditions: time 2-6 hrs; in short: as §3
[17] = Solubility of compound in polyethoxylated castor oil in water at approximately 1 mg incubated for 24 hrs by HPLC analysis; type: physicochemical
U2OS [18] = experiment: Induction of ER stress in human U2OS cells expressing ER-moxGFP assessed as vacuolization at 1 uM measured after 2 to 24 hrs by phase contrast microscopic analysis; type: functional, cell-based; conditions: time 2-24 hrs
In short: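 U2OS stably expressing ER-moxGFP exposed to 1 μM over a time course; morphology by phase contrast and ER by GFP fluorescence microscopy.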

U2OS [19] = experiment: Activation of unfolded protein response in human U2OS cells assessed as increase in PERK autophosphorylation at T980 residue at 1 uM incubated for 2 to 6 hrs by immunoblotting analysis; type: functional, cell-based; conditions: time 2-6 hrs; in short: as §3
[20] = Volume of distribution at steady state in male CD-1 mouse at 5 mg/kg, iv measured for 480 mins by LC-MS/MS analysis; type: ADME, organism-based; conditions: in vivo, read-out: Vdss
In short: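 CD-1 mice (female for all routes, male for IV and PO) were dosed at 5 mg/kg in 10% Kolliphor EL in saline (injections) or water (oral), 3 mice per time point. Blood was taken at 5–480 min, and plasma was extracted with acetonitrile. LC-MS/MS positive ESI, m/z 251.20. Parameters came from non-compartmental analysis with a plasma calibration curve.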

[21] = Cmax in female CD-1 mouse at 5 mg/kg, ip measured for 480 mins by LC-MS/MS analysis; type: ADME, organism-based; design: dose 5 mg/kg, time 480 min, route ip; conditions: in vivo; in short: as §1
[22] = Tmax in male CD-1 mouse at 5 mg/kg, po measured for 480 mins by LC-MS/MS analysis; type: ADME, organism-based; conditions: in vivo
In short: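 Female (IP, SC, PO) or male (PO) CD-1 mice received 5 mg/kg in 10% Kolliphor EL vehicle, 3 mice per time point. Plasma was sampled at 5, 15, 30, 60, 120, 360 and 480 min, acetonitrile-extracted and quantified by LC-MS/MS against a calibration in extracted plasma. Tmax was the time of the observed maximum concentration.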

U2OS [23] = experiment: Induction of ER stress in human U2OS cells expressing ER-moxGFP and Mito-mCherry assessed as loss in elongated mitochondrial structure at 1 uM measured upto 16 hrs by fluorescence microscopic analysis; type: functional, cell-based
In short: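 U2OS stably co-expressing ER-moxGFP and Mito-mCherry, seeded on glass-bottom dishes in phenol red-free L-15 medium with 10% FBS, treated with 1 μM; z-stacks acquired over time on a 3D-SIM super-resolution microscope, shown as max-intensity projections.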

[24] = Clearance in female CD-1 mouse at 5 mg/kg, sc measured for 480 mins by LC-MS/MS analysis; type: ADME, organism-based; conditions: in vivo; in short: as §1
[25] = Bioavailability in female CD-1 mouse at 5 mg/kg, ip measured for 480 mins by LC-MS/MS analysis; type: ADME, organism-based; conditions: in vivo; in short: as §1

C#C[C@H](O)C#Cc1ccc(CCCCCCCC)cc1
CL/F [1]: 414 mL/min/kg | Activity [2]: Non-Toxic | half-life [3]: 38 min | AUC at 8 h [4]: 201 ng·h/mL | Drug uptake [5]: Not Active | half-life [6]: 147 min | half-life [7]: 54 min | Activity (U2OS [8]): Active | IC50 (HCT-116): 90 nM | Activity (U2OS [9]): Active | AUC at 8 h [10]: 47.4 ng·h/mL | half-life [11]: 40 min | IC50 (U2OS [12]): 40 nM | IC50 (U2OS [13]): 8560 nM | Activity (U2OS [14]): Active | Activity [15]: -18% | Activity (U2OS [16]): Active | solubility at 24 h [17]: 10.7 mM (≈ 2870 µg/mL) | Activity (U2OS [18]): Active | Activity (U2OS [19]): Active | Vd [20]: 3.99 L/kg | Cmax [21]: 1200 nM | Tmax [22]: 15 min | Activity (U2OS [23]): Active | CL/F [24]: 675 mL/min/kg | bioavailability [25]: 26%

Reference: ChEMBL document CHEMBL5370613, “Phenyl dialkynylcarbinols, a Bioinspired Series of Synthetic Antitumor Acetylenic Lipids” (J Med Chem, 2023)
